Assay results taken from ChEMBL document CHEMBL1124370 (1989).
The source made the active and inactive calls. The calls are words filed in the database; no cut-off is given here.

Legend:
[1] = target: Aldo-keto reductase family 1 member B1 (Bos taurus) (UniProt P16116); test: Inhibition of aldose reductase in partially purified bovine lens preparation at 10e-6 M.
In short: (§1)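 Aldose reductase partially purified from bovine lens, with the final chromatographic step of the earlier preparation omitted. Assay run in duplicate with test compound at 1 × 10^-6 M or 1 × 10^-7 M. Reported as % inhibition of enzymatic activity.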

[2] = target: Aldo-keto reductase family 1 member B1 (Bos taurus) (UniProt P16116); test: […] inhibition of aldose reductase in partially purified bovine lens preparation at 10e-7 M concentration
In short: (§2)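 Enzyme partially purified from bovine lens by a published method, with the final chromatographic step omitted. Test compound was added at 1×10^-6 or 1×10^-7 M. Assays were run in duplicate, and the read-out was % inhibition of enzymatic activity.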

Rattus norvegicus [3] = test: […] inhibition of sorbitol accumulation in rat sciatic nerves at 10e-5 M concentration; format: functional, Sciatic nerve
In short: (§3)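 Sciatic nerves were taken from male Sprague-Dawley rats (200–250 g) after CO2 euthanasia. Nerves were incubated 3 h at 37 °C under 95% air/5% CO2 in Hank's salts buffer, pH 7.4, with 50 mM glucose and (0–5)×10^-5 M compound, in triplicate. Nerve sorbitol was measured spectrofluorometrically in duplicate, and the read-out was % inhibition of sorbitol accumulation.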

Rattus norvegicus [4] = test: […] inhibition of sorbitol accumulation in rat sciatic nerves at 10e-6 M concentration; NS=not significant; format: functional; details: Sciatic nerve; in short: as §3
Rattus norvegicus [5] = test: In vivo inhibition of galactitol accumulation in the diaphragm of rat at a dose of 67 mg/kg/day; NS =not significant; format: functional, organism-based
Rattus norvegicus [6] = test: In vivo inhibition of galactitol accumulation in the sciatic nerves of rat at a dose of 67 mg/kg/day; NS=not significant; format: functional, organism-based; details: Sciatic nerve
Rattus norvegicus [7] = test: In vivo inhibition of galactitol accumulation in the diaphragm of rat. at a dose of 56 mg/kg/day; NS=not significant; format: functional, organism-based
Rattus norvegicus [8] = test: In vivo inhibition of galactitol accumulation in the sciatic nerves of rat at a dose of 55 mg/kg/day; NS=not significant; format: functional, organism-based; details: Sciatic nerve
[9] = target: Aldo-keto reductase family 1 member B1 (Bos taurus) (UniProt P16116); test: Inhibition of aldose reductase in partially purified bovine lens preparation at 10e-7 M concentration; in short: as §1
Rattus norvegicus [10] = test: In vivo inhibition of galactitol accumulation in the sciatic nerves of rat at a dose of 107 mg/kg/day; format: functional; details: Sciatic nerve
Rattus norvegicus [11] = test: In vivo inhibition of sorbitol accumulation in rat sciatic nerves at 10e-6 M concentration; format: functional, Sciatic nerve; in short: as §3
Rattus norvegicus [12] = test: In vivo inhibition of galactitol accumulation in the diaphragm of rat at a dose of 107 mg/kg/day; format: functional
Rattus norvegicus [13] = test: In vivo inhibition of galactitol accumulation in the sciatic nerves of rat at a dose of 105 mg/kg/day; NS=not significant; format: functional, organism-based; details: Sciatic nerve
Rattus norvegicus [14] = test: In vivo inhibition of galactitol accumulation in the diaphragm of rat at a dose of 105 mg/kg/day; NS=not significant; format: functional, organism-based
Rattus norvegicus [15] = test: In vivo inhibition of galactitol accumulation in the diaphragm of rat vat a dose of 6 mg/kg/day; format: functional
Rattus norvegicus [16] = test: In vivo inhibition of galactitol accumulation in the sciatic nerves of rat at a dose of 6 mg/kg/day; format: functional; details: Sciatic nerve
Rattus norvegicus [17] = test: […] inhibition of sorbitol accumulation in rat sciatic nerves at 5*10e-6 M concentration; format: functional, Sciatic nerve; details: in the assay text read “In vitro” for “In vivo”
In short: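 Sciatic nerves from male Sprague-Dawley rats (200–250 g), removed after CO2 euthanasia, incubated ex vivo for 3 h at 37 °C under 95% air/5% CO2 in Hank's salts buffer, pH 7.4, with 50 mM glucose and 5 × 10^-6 M test compound. Triplicate incubations; nerve sorbitol measured in duplicate by spectrofluorometric assay. Reported as % inhibition of sorbitol accumulation.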

Rattus norvegicus [18] = test: In vivo inhibition of galactitol accumulation in the diaphragm of rat. at a dose of 50 mg/kg/day; NS=not significant; format: functional, organism-based
Rattus norvegicus [19] = test: In vivo inhibition of galactitol accumulation in the sciatic nerves of rat at a dose of 50 mg/kg/day; NS=not significant; format: functional, organism-based; details: Sciatic nerve
[20] = target: Aldo-keto reductase family 1 member B1 (Bos taurus) (UniProt P16116); test: […] inhibition of aldose reductase in partially purified bovine lens preparation at 10e-6 M concentration; in short: as §2
Rattus norvegicus [21] = test: In vivo inhibition of galactitol accumulation in the sciatic nerves of ratat a dose of 51 mg/kg/day; NS=not significant; format: functional, organism-based; details: Sciatic nerve
Rattus norvegicus [22] = test: In vivo inhibition of galactitol accumulation in the diaphragm of rat at a dose of 51 mg/kg/day; format: functional
Rattus norvegicus [23] = test: In vivo inhibition of galactitol accumulation in the diaphragm of rat at a dose of 48 mg/kg/day; format: functional
Rattus norvegicus [24] = test: In vivo inhibition of galactitol accumulation in the sciatic nerves of rat at a dose of 10 mg/kg/day; format: functional; details: Sciatic nerve
Rattus norvegicus [25] = test: In vivo inhibition of galactitol accumulation in the sciatic nerves of rat at a dose of 27 mg/kg/day; format: functional; details: Sciatic nerve
Rattus norvegicus [26] = test: In vivo inhibition of galactitol accumulation in the diaphragm of rat at a dose of 10 mg/kg/day; format: functional
Rattus norvegicus [27] = test: In vivo inhibition of galactitol accumulation in the diaphragm of rat. at a dose of 27 mg/kg/day; format: functional
Rattus norvegicus [28] = test: In vivo inhibition of galactitol accumulation in the sciatic nerves of ratat a dose of 106 mg/kg/day; format: functional; details: Sciatic nerve
Rattus norvegicus [29] = test: In vivo inhibition of galactitol accumulation in the diaphragm of rat at a dose of 106 mg/kg/day; format: functional

| inhibition [1] [%] | inhibition [9] [%] | SMILES | Inhibition (Rattus norvegicus [3]) [%] | Inhibition (Rattus norvegicus [11]) [%] | also measured |
| --- | --- | --- | --- | --- | --- |
| 89 |  | COc1ccc2c(C(=O)N(CC(=O)O)C(=O)OCc3ccccc3)cccc2c1C(F)(F)F | 28 |  | inhibition [2]: 66%; inhibition (Rattus norvegicus [4]): inactive; inhibition (Rattus norvegicus [5]): inactive; inhibition (Rattus norvegicus [6]): inactive |
| 53 | 5 | COc1ccc2c(/C(=N/S(=O)(=O)c3ccc(Br)cc3)N(C)CC(=O)O)cccc2c1C(F)(F)F |  |  | inhibition (Rattus norvegicus [7]): inactive; inhibition (Rattus norvegicus [8]): inactive |
| 96 | 89 | COc1ccc2c(C(=O)N(C=O)CC(=O)O)cccc2c1C(F)(F)F | 65 | 42 | inhibition in vivo at 107 mg/kg/day (Rattus norvegicus [10]): 51%; inhibition in vivo at 107 mg/kg/day (Rattus norvegicus [12]): 82% |
| 64 | 18 | COc1ccc2c(C(=O)N(CC(=O)O)C(=O)OCC(C)(C)C)cccc2c1C(F)(F)F | 37 | 28 | inhibition (Rattus norvegicus [13]): inactive; inhibition (Rattus norvegicus [14]): inactive |
|  |  | COc1ccc2c(C(=S)N(C)CC(=O)O)cccc2c1C(F)(F)F [TOLRESTAT] | 82 |  | inhibition in vivo at 6 mg/kg/day (Rattus norvegicus [15]): 80%; inhibition in vivo at 6 mg/kg/day (Rattus norvegicus [16]): 53%; Inhibition (Rattus norvegicus [17]): 76% |
| 62 | 15 | COc1ccc2c(C(=O)N(CC(=O)O)C(=O)c3ccccc3)cccc2c1C(F)(F)F | 31 | 40 | inhibition (Rattus norvegicus [18]): inactive; inhibition (Rattus norvegicus [19]): inactive |
|  |  | COC(=O)N(CC(=O)O)C(=S)c1cccc2c(C(F)(F)F)c(OC)ccc12 | 61 | 36 | inhibition [20]: 88%; inhibition [2]: 29%; inhibition (Rattus norvegicus [21]): inactive; inhibition in vivo at 51 mg/kg/day (Rattus norvegicus [22]): 80% |
| 97 | 82 | COC(=O)N(CC(=O)O)C(=O)c1cccc2c(C(F)(F)F)c(OC)ccc12 | 58 |  | inhibition (Rattus norvegicus [4]): inactive; inhibition in vivo at 48 mg/kg/day (Rattus norvegicus [23]): 54% |
| 95 | 71 | CSc1ccc2c(C(=S)N(C)CC(=O)O)cccc2c1C(F)(F)F | 93 | 72 | inhibition in vivo at 10 mg/kg/day (Rattus norvegicus [24]): 26%; inhibition in vivo at 27 mg/kg/day (Rattus norvegicus [25]): 64%; inhibition in vivo at 10 mg/kg/day (Rattus norvegicus [26]): 86%; inhibition in vivo at 27 mg/kg/day (Rattus norvegicus [27]): 90% |
| 85 | 51 | CSc1ccc2c(C(=O)N(C)CC(=O)O)cccc2c1C(F)(F)F | 73 | 34 | inhibition in vivo at 106 mg/kg/day (Rattus norvegicus [28]): 36%; inhibition in vivo at 106 mg/kg/day (Rattus norvegicus [29]): 73% |
